Experimental data taken from paper PMC9037807 (RSC Advances, 2021).
Where “and” joins values, the source holds several entries; their conditions need not be identical. Identical values can stand only once.

Columns and labels:
ovine COX-2 = biological target: T1, ovine COX-2 (Ovis aries, UniProt P79208); test: In vitro cyclooxygenase; format: biochemical
T1 sequence (P79208 17-603): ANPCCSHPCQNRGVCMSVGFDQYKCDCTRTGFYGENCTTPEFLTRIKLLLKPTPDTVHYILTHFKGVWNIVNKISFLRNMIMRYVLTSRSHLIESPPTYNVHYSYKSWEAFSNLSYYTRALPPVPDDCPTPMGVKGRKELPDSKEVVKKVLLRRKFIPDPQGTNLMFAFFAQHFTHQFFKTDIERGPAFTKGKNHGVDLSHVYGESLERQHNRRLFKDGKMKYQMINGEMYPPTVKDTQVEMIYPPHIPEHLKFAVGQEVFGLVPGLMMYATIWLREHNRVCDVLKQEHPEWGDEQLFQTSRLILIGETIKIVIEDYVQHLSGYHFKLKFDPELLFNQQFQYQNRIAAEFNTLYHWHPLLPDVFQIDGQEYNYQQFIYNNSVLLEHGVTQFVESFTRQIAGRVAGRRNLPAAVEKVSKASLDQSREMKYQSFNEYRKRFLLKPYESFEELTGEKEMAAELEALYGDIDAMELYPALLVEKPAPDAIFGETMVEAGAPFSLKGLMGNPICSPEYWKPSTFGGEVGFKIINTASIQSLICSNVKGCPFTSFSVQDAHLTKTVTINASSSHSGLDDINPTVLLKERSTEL

rat's stomach = test: Histo-pathological study of glandular and non-glandular stomach; format: in vivo; settings: text description
ovine COX-1 = biological target: T2, ovine COX-1 (Ovis aries, UniProt P05979); test: In vitro cyclooxygenase; format: biochemical
T2 sequence (P05979 25-600): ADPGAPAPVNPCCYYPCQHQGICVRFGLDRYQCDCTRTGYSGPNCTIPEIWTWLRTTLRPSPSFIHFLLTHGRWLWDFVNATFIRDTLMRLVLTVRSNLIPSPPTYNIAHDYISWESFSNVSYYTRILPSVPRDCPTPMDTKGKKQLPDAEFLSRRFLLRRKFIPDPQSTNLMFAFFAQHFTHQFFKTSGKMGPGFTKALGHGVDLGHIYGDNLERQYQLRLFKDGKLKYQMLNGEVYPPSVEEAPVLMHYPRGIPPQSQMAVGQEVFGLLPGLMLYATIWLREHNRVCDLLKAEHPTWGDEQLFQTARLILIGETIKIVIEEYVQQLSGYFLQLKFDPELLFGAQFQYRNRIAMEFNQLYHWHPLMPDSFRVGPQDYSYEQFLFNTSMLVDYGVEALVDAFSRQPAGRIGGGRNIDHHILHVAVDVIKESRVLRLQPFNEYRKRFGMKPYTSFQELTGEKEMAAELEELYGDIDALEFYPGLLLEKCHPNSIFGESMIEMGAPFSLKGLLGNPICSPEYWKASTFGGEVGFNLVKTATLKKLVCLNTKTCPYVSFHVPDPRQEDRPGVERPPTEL

[1] = system: carrageenan-induced rat paw edema; test: Carrageenan-induced rat paw edema model; format: in vivo; settings: 10 mg kg−1 po, n = 4
How it was run: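 Rats were dosed orally with test compound (10 mg kg−1) in 5% aqueous DMSO (v/v). […] Thirty minutes after dosing, 0.02 ml of 1% carrageenan was injected sub-plantar. Paw thickness was measured 1, 3 and 6 h after injection, and edema inhibition % was calculated from paw thickness.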

rat stomach = test: Ulcerogenic liability; format: in vivo; settings: rats sacrificed 4 h after drug administration
[2] = 1 h after carrageenan injection
[3] = 3 h after carrageenan injection
[4] = 6 h after carrageenan injection

## C/C(=N\NC(=O)Cn1c(-c2ccc(S(C)(=O)=O)cc2)nc2cc(Cl)ccc21)c1ccc(Cl)cc1 [12d, (E)-2-(5-Chloro-2-(4-(methylsulfonyl)phenyl)-1H-benzo[d]imidazol-1-yl)-N′-(1-(4-chlorophenyl)ethylidene) acetohydrazide]
Ovine COX-2
  IC50: 0.1 µM
Ovine COX-2; COX-1 IC50/COX-2 IC50
  Selectivity index (SI): 132
rat's stomach
  Severity of histopathological lesions of the stomach (in words): mild pathological lesions
Ovine COX-1
  IC50: 13.2 µM
[1]; [2]
  Edema inhibition %, 1 h: 89%
  Edema thickness ± SEM, 1 h: 0.286 ± 0.009 mm
[1]; [3]
  Edema inhibition %, 3 h: 93%
  Edema thickness ± SEM, 3 h: 0.154 ± 0.008 mm
[1]; [4]
  Edema inhibition %, 6 h: 94.7% and 95%
  Edema thickness ± SEM, 6 h: 0.098 ± 0.005 mm
Rat stomach
  Ulcer index, mean: 1 mm
